ChEMBL document CHEMBL4680121, “Development of (4-methoxyphenyl)-1H-tetrazol-5-amine regioisomers as a new class of selective antitubercular agents” (Eur J Med Chem, 2020)

How the values were obtained:
Assay type in all cases: functional
[1] = tested on: Mycobacterium tuberculosis; experiment: Antitubercular activity against PAS/INH/EMB/RMP-resistant Mycobacterium tuberculosis Spec.210 assessed as inhibition of microbial growth by classical test tube method
How it was run: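 Classical test-tube serial dilution in Youmans' modified Proskauer–Beck liquid medium with 10% bovine serum. Inoculum came from 14-day-old cultures. Compounds were given as DMSO solutions (stock 10 mg/ml), diluted geometrically in medium to 3.1–100 µg/ml, and incubated at 37 °C. MIC is the minimum concentration inhibiting growth relative to a no-compound control.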

[2] = tested on: Mycobacterium tuberculosis; experiment: Antitubercular activity against PAS/INH/EMB/RMP-resistant Mycobacterium tuberculosis Spec.210 assessed as inhibition of microbial growth incubated for 1 week by MABA method; details: Mycobacterium tuberculosis, 210, 168 h; time 1 weeks
How it was run: (§1)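 Microplate Alamar Blue assay in Middlebrook 7H9 broth with 10% OADC. Inoculum from fresh LJ culture was adjusted to McFarland 1 and diluted 1:20. DMSO stocks were two-fold serially diluted to final 0.125–512 µg/ml, with growth and sterile controls. Plates ran 1 week at 37 °C, then Alamar blue was added for 24 h. MIC is the lowest concentration preventing the blue-to-pink change.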

[3] = tested on: Mycobacterium tuberculosis; experiment: Antitubercular activity against INH-resistant Mycobacterium tuberculosis Spec.800 harboring InhA promoter mutation assessed as inhibition of microbial growth incubated for 1 week by MABA method; details: time 1 weeks; how it was run: as §1
[4] = tested on: Mycobacterium tuberculosis; experiment: Potency index, Ratio of rifampicin MIC to test compound MIC for antitubercular activity against PAS/INH/EMB/RMP-resistant Mycobacterium tuberculosis Spec.210 assessed as inhibition of microbial growth incubated for 1 week by MABA method; details: time 1 weeks
[5] = tested on: Mycobacterium tuberculosis; experiment: Potency index, Ratio of ethambutol MIC to test compound MIC for antitubercular activity against PAS/INH/EMB/RMP-resistant Mycobacterium tuberculosis Spec.210 assessed as inhibition of microbial growth incubated for 1 week by MABA method; details: time 1 weeks
[6] = tested on: Mycobacterium tuberculosis; experiment: Potency index, Ratio of isoniazid MIC to test compound MIC for antitubercular activity against PAS/INH/EMB/RMP-resistant Mycobacterium tuberculosis Spec.210 assessed as inhibition of microbial growth incubated for 1 week by MABA method; details: time 1 weeks
[7] = tested on: Mycobacterium tuberculosis; experiment: Potency index, Ratio of streptomycin MIC to test compound MIC for antitubercular activity against PAS/INH/EMB/RMP-resistant Mycobacterium tuberculosis Spec.210 assessed as inhibition of microbial growth incubated for 1 week by MABA method; details: time 1 weeks

Question: COc1ccc(NC(=S)Nc2cccc(Br)c2)cc1 was tested. Which MIC [1] did it give?
Answer: 50 µg/mL

Question: Which MIC [2] does the source give for COc1ccc(Nc2nnnn2-c2ccc(F)cc2)cc1 here?
Answer: 8 µg/mL

Question: And the MIC [3]?
Answer: 128 µg/mL

Question: What about the Ratio [4] of the same compound?
Answer: 2

Question: And the Ratio [5]?
Answer: 2

Question: And the Ratio [6]?
Answer: 2

Question: And the Ratio [7]?
Answer: 2

Question: What does the source list for COc1ccc(-n2nnnc2Nc2ccccc2Cl)cc1?
Answer: MIC [2]: 8 µg/mL; MIC [3]: 256 µg/mL; Ratio [4]: 2; Ratio [5]: 2; Ratio [6]: 2; Ratio [7]: 2

Question: For COc1ccc(NC(=S)Nc2cccc(F)c2)cc1, which MIC [1] is on record?
Answer: 100 µg/mL

Question: With COc1ccc(NC(=S)Nc2cccc(Cl)c2)cc1 as the compound, how does the MIC [1] read?
Answer: 100 µg/mL

Question: Which results are given for COc1ccc(Nc2nnnn2-c2cccc(Br)c2)cc1?
Answer: MIC [2]: 16 µg/mL; MIC [3]: 256 µg/mL

Question: For COc1ccc(NC(=S)Nc2ccc(Br)cc2)cc1, which MIC [1] is on record?
Answer: > 100 µg/mL

Question: Which MIC [1] does the source give for COc1ccc(NC(S)=Nc2ccc(F)cc2)cc1 here?
Answer: 100 µg/mL

Question: How did the MIC [2] turn out when COc1ccc(-n2nnnc2Nc2ccccc2Br)cc1 was run?
Answer: 64 µg/mL

Question: What about the MIC [3] of the same compound?
Answer: 512 µg/mL

Question: Which results are given for COc1ccc(Nc2nnnn2-c2ccccc2Cl)cc1?
Answer: MIC [2]: 8 µg/mL; MIC [3]: 128 µg/mL; Ratio [4]: 2; Ratio [5]: 2; Ratio [6]: 2; Ratio [7]: 2

Question: With CO[C@H]1/C=C/O[C@@]2(C)Oc3c(C)c(O)c4c(O)c(c(/C=N/N5CCN(C)CC5)c(O)c4c3C2=O)NC(=O)/C(C)=C\C=C\[C@H](C)[C@H](O)[C@@H](C)[C@@H](O)[C@@H](C)[C@H](OC(C)=O)[C@@H]1C [RIFAMPIN] as the compound, how does the MIC [2] read?
Answer: 32 µg/mL

Question: And the MIC [3]?
Answer: 1 µg/mL

Question: What about the MIC [1] of the same compound?
Answer: 50 µg/mL

Question: How did the MIC [2] turn out when COc1ccc(Nc2nnnn2-c2cccc(F)c2)cc1 was run?
Answer: 16 µg/mL

Question: What about the MIC [3] of the same compound?
Answer: 256 µg/mL

Question: Which MIC [2] does the source give for COc1ccc(-n2nnnc2Nc2cccc(Cl)c2)cc1 here?
Answer: 32 µg/mL

Question: What about the MIC [3] of the same compound?
Answer: 256 µg/mL

Question: Which MIC [1] does the source give for COc1ccc(NC(=S)Nc2ccccc2F)cc1 here?
Answer: 100 µg/mL

Question: How did the MIC [2] turn out when COc1ccc(Nc2nnnn2-c2ccccc2Br)cc1 was run?
Answer: 16 µg/mL

Question: What about the MIC [3] of the same compound?
Answer: 256 µg/mL

Question: How did the MIC [2] turn out when COc1ccc(-n2nnnc2Nc2cccc(F)c2)cc1 was run?
Answer: 8 µg/mL

Question: What about the MIC [3] of the same compound?
Answer: 256 µg/mL

Question: And the Ratio [4]?
Answer: 2

Question: What about the Ratio [5] of the same compound?
Answer: 2

Question: And the Ratio [6]?
Answer: 2

Question: What about the Ratio [7] of the same compound?
Answer: 2

Question: COc1ccc(Nc2nnnn2-c2cccc(Cl)c2)cc1 was tested. Which MIC [2] did it give?
Answer: 8 µg/mL

Question: And the MIC [3]?
Answer: 128 µg/mL

Question: What about the Ratio [4] of the same compound?
Answer: 2

Question: And the Ratio [5]?
Answer: 2

Question: What about the Ratio [6] of the same compound?
Answer: 2

Question: And the Ratio [7]?
Answer: 2

Question: Which MIC [2] does the source give for COc1ccc(Nc2nnnn2-c2ccc(Br)cc2)cc1 here?
Answer: 16 µg/mL

Question: And the MIC [3]?
Answer: 256 µg/mL

Question: Which results are given for COc1ccc(-n2nnnc2Nc2ccc(Cl)cc2)cc1?
Answer: MIC [2]: 16 µg/mL; MIC [3]: 256 µg/mL

Question: COc1ccc(-n2nnnc2Nc2ccccc2F)cc1 was tested. Which MIC [2] did it give?
Answer: 16 µg/mL

Question: For COc1ccc(Nc2nnnn2-c2ccc(Cl)cc2)cc1, which MIC [2] is on record?
Answer: 8 µg/mL

Question: What about the MIC [3] of the same compound?
Answer: 128 µg/mL

Question: What about the Ratio [4] of the same compound?
Answer: 2

Question: And the Ratio [5]?
Answer: 2

Question: What about the Ratio [6] of the same compound?
Answer: 2

Question: What about the Ratio [7] of the same compound?
Answer: 2

Question: Which MIC [2] does the source give for CC[C@@H](CO)NCCN[C@@H](CC)CO [ETHAMBUTOL] here?
Answer: 32 µg/mL

Question: And the MIC [3]?
Answer: 2 µg/mL

Question: And the MIC [1]?
Answer: 50 µg/mL

Question: Which MIC [2] does the source give for COc1ccc(Nc2nnnn2-c2ccccc2F)cc1 here?
Answer: 16 µg/mL

Question: What does the source list for CN[C@@H]1[C@H](O[C@H]2[C@H](O[C@H]3[C@H](O)[C@@H](O)[C@H](N=C(N)N)[C@@H](O)[C@@H]3N=C(N)N)O[C@@H](C)[C@]2(O)C=O)O[C@@H](CO)[C@H](O)[C@H]1O [STREPTOMYCIN]?
Answer: MIC [2]: 16 µg/mL; MIC [3]: 1 µg/mL; MIC [1]: 25 µg/mL

Question: Which MIC [1] does the source give for COc1ccc(NC(=S)Nc2ccccc2Br)cc1 here?
Answer: 50 µg/mL

Question: With COc1ccc(NC(=S)Nc2ccccc2Cl)cc1 as the compound, how does the MIC [1] read?
Answer: 50 µg/mL

Question: Which MIC [2] does the source give for COc1ccc(-n2nnnc2Nc2ccc(F)cc2)cc1 here?
Answer: 32 µg/mL

Question: What about the MIC [3] of the same compound?
Answer: 512 µg/mL

Question: What does the source list for NNC(=O)c1ccncc1 [ISONIAZID]?
Answer: MIC [2]: 16 µg/mL; MIC [3]: 2 µg/mL; MIC [1]: 12.5 µg/mL

Question: COc1ccc(NC(=S)Nc2ccc(Cl)cc2)cc1 was tested. Which MIC [1] did it give?
Answer: 50 µg/mL
